TAAR1 agonist: human TAAR1 agonism | hit rate 0.99% among 360,000 | CHO RD-HGA16 TAAR1, Fluo-8 calcium fluorescence; vehicle wells 0%, saturating PEA agonist 100% | AID 624467 | activation, % at 3 µM | Q96RJ0;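 active = activation above the mean activation of all test compounds in the run plus 3 SD, cut at about 38% in these data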
Target sequence (Q96RJ0 whole entry, looked up): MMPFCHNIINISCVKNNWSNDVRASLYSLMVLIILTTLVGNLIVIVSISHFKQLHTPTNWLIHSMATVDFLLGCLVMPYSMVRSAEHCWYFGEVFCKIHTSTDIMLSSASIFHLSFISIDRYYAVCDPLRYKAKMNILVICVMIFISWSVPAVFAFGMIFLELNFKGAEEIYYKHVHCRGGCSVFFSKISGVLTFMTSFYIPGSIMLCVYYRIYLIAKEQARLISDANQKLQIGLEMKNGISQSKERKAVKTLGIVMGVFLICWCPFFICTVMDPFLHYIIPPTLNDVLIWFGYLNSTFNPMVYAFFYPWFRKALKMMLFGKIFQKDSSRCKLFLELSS
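Assay system – CHO-derived RD-HGA16 cells with stable Gα16 and human TAAR1 · Compound dosing – one-point dosing at 3 µM (nominal) · Incubation – 17-24 h seeding, 75 min 37 °C dye, 30 min RT · Measured by – kinetic Fluo-8 calcium fluorescence · Control set – DMSO vehicle as 0%, PEA at EC100 as 100% · Repeats – single well for each compound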
NTR1 ag: agonists of human neurotensin receptor NTR1. hit rate 0.17% among 330,000. AID 493036. NTR1-U2OS beta-arrestin-GFP spot imaging, agonist mode. activation, % at 20 µM. P30989;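 active = activation at or above 40% of the spot to cytoplasm intensity ratio, with at least 20 cells analyzed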;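 note: 0% = DMSO without peptide and 100% = 100 nM NTR1 peptide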
Target sequence (P30989 whole entry, looked up): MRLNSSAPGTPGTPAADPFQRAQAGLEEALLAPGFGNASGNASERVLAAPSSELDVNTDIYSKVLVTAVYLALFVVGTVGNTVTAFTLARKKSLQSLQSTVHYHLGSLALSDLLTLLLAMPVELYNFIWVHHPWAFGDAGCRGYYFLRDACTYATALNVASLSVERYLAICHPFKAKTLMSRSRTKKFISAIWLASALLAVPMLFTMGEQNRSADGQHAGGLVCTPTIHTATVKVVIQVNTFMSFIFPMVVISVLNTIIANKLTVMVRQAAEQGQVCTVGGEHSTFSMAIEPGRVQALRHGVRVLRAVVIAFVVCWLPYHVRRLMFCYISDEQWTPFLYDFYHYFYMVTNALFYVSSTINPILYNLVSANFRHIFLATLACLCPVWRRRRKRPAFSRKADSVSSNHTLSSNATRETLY
TAAR1 antag: antagonists of human TAAR1 | AID 624466 | inhibition, % at 3 µM | hit rate 1.5% among 360,000 | CHO RD-HGA16 TAAR1, Fluo-8 calcium fluorescence, antagonist | Q96RJ0;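 active = inhibition above a per-plate cutoff, the mean inhibition of test compounds on that plate plus 3 SD, cut at about 49% in these data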;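 note: 0% = DMSO plus EC80 beta-PEA response and 100% = DMSO alone without agonist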
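Assay system: RD-HGA16 CHO cells with stable hTAAR1 and Gα16 / Reagent: EC80 β-phenethylamine stimulus / Doses: 3 µM, single point / Timing: dye loading 75 min at 37 °C, then 30 min room temperature / Measured by: Fluo-8 intracellular calcium dye fluorescence, real-time kinetic reads / Controls: vehicle wells and EC80 agonist wells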
CHO parental Ca: signal in parental CHO cells, OX1R antagonist counter-screen | parental CHO-K1, ATP-induced calcium, Fluo-8 fluorescence | inhibition, % at 5.6 µM | hit rate 0.63% among 330,000;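 active = inhibition above that plate's mean sample inhibition plus 3 SD, cut at about 26% in these data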;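 note: 0% = ATP-challenged DMSO wells and 100% = DMSO wells without ATP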
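Test system: untransfected parental CHO cell line; also added: ATP stimulus; dosing: 5.6 µM, single dose; signal: calcium-sensitive Fluo-8 fluorescence; measure: percent inhibition of ATP-evoked calcium rise, normalized to controls; benchmarks: low control ATP plus DMSO, high control DMSO only; replication: one well per compound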
OX1R antag-1: antagonists of human orexin 1 receptor (OX1R); O43613; OX1R-expressing cells, FRET antagonist read-out; inhibition, % at 6.6 µM; hit rate 1.8% among 330,000; in the data active = inhibition mostly above about 38%, no sharp cut-off; inactive = mostly below about 40%;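 note: 0% = agonist challenge alone and 100% = reference antagonist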
OX1R antag-2: antagonists of human orexin 1 receptor; CHO/OX1R cells, Fluo-8 calcium fluorescence, orexin A; inhibition, % at 5 µM; hit rate 0.43% among 330,000;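 active = inhibition above its plate's threshold, mean inhibition of all tested compounds on the plate plus 3 SD, cut at about 37% in these data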;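 note: 0% = orexin A challenge wells and 100% = SB-334867-A antagonist wells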
OX1R Fluo8 conf: confirmation of human orexin 1 receptor antagonists. shares compounds with OX1R antag-2. CHO/OX1R cells, orexin A calcium Fluo-8 fluorescence. inhibition, % at 5 µM. hit rate 38% among 1,100. AID 492963; in the data active = inhibition above about 29%;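 note: 0% = agonist challenge alone and 100% = reference antagonist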
CHO Ca triplic: counter-screen for OX1R antagonists: effect in parental CHO cells | shares compounds with OX1R antag-2 | parental CHO-K1, ATP-induced calcium, Fluo-8 fluorescence | inhibition, % at 5.6 µM | hit rate 9.3% among 1,100;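 active = inhibition above a per-plate limit, the mean inhibition of that plate's test compounds plus 3 SD, cut at about 25% in these data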;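 note: 0% = ATP challenge with DMSO and 100% = DMSO without ATP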
OX1R HTRF confirm: OX1R (human) antagonism, HTRF confirmed; shares compounds with OX1R antag-1; hit rate 49% among 1,800; inhibition, % at 6.6 µM; OX1R-expressing cells, HTRF antagonist assay; in the data active = inhibition above about 55%;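 note: CHO cells expressing OX1R stimulated with orexin A at about EC80; 0% = agonist challenge alone and 100% = reference antagonist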
CHO-K1 HTRF cnt: counter-screen for OX1R antagonists: effect in parental CHO-K1 cells | shares compounds with OX1R antag-1 | HTRF counterscreen | inhibition, % at 6.6 µM | hit rate 48% among 1,800 | AID 493232; in the data active = inhibition above about 17%;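 note: 0% = agonist challenge with vehicle and 100% = vehicle alone without agonist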
* = called active by the depositor; nt = no result given. Only some compounds are listed: those with a hit (about 4% of all), similar ones and a draw of the others.

SMILES	TAAR1 agonist	NTR1 ag	TAAR1 antag	CHO parental Ca	OX1R antag-1	OX1R antag-2	OX1R Fluo8 conf	CHO Ca triplic	OX1R HTRF confirm	CHO-K1 HTRF cnt
Cc1ccc(-c2c(C)sc(NC(=O)C3C4CCC(O4)C3C(=O)O)c2C(=O)OC(C)C)cc1 (stereo not drawn)	16	-1	7	-12	78*	52*	7	3	60*	9
C[C@@H]1CN([C@@H](C)CO)S(=O)(=O)c2ccc(Br)cc2O[C@@H]1CN(C)Cc1ccc2c(c1)OCO2	1	nt	9	nt	nt	nt	nt	nt	nt	nt
O=c1c2ccccc2nc(/C=C/c2cccc([N+](=O)[O-])c2)n1CCO	14	2	9	-5	19	-21	nt	nt	nt	nt
Oc1ccccc1-c1nc(NCC2CCCO2)c2ccccc2n1 (stereo not drawn)	5	-1	37	-21	97*	63*	44*	-7	88*	16
O=C1c2ccccc2-c2n[nH]c(=O)c3ccc(N4CCCCC4)c1c23	-1	8	6	-26	85	26	14	14	nt	nt
CC(C)OCCCNC(=O)COc1ccc2oc3c(c2c1)CCCC3	-2	0	-7	-12	3	-23	nt	nt	nt	nt
CC(=O)Nc1ccc(Nc2nc3ccccc3n3cnnc23)cc1	3	0	-8	3	1	-18	nt	nt	nt	nt
CCc1ccc(-c2cc(C)no2)cc1S(=O)(=O)NCCCN1CCN(c2ccccc2)CC1	3	7	32	5	41*	33	13	-6	31	-1
Cc1cc(N/N=C/c2ccc(O)c(C)c2O)nc(-c2ccccc2O)n1	13	nt	57*	18	63*	51*	39*	4	47	17*
COc1cccc(CNS(=O)(=O)c2ccc3c(c2)CCN3C(=O)C2CC2)c1	8	1	17	-8	19	-7	nt	nt	nt	nt
CNC(=O)NC(=O)C(C)OC(=O)c1c2c(nc3ccccc13)/C(=C/c1cccs1)CC2 (stereo not drawn)	3	9	29	-21	66*	52*	92*	0	93*	9
COC(=O)c1cc(=O)nc(NN=Cc2ccccc2O)s1	0	nt	8	nt	nt	nt	nt	nt	nt	nt
COC(=O)C1=C(C)N(Cc2ccc(C(F)(F)F)cc2)C(=NCC2CC2)NC1c1cccc(Cl)c1 (stereo not drawn)	25	nt	39	nt	nt	nt	nt	nt	nt	nt
Cc1ccc(C(=O)/C=C/c2cn(CC(O)CN3CCOCC3)c3ccccc23)cc1 (stereo not drawn)	-3	nt	-2	3	5	0	nt	nt	nt	nt
O=C(Nc1cccc(-c2nc3ccccc3[nH]2)c1)c1ccco1	11	3	29	-15	73*	24	10	-5	50	8
CCn1nc(C)cc1-c1nnc(SCC(=O)Nc2ccccc2)n1CCCOC	0	1	-10	-10	5	-15	nt	nt	nt	nt
CCC(C)(C)NC(=O)CN(C(=O)c1csnn1)c1ccccc1-c1ccccc1	13	3	-2	-24	87*	72*	32*	11	84*	4
CCn1c2ccccc2c2cc(NC(=O)c3cc(OC)cc(OC)c3)ccc21	-1	12	-8	-15	85*	81*	96*	-13	89*	-11
Cc1cccc(OCC(=O)N/N=C\c2cn(C)c3ccccc23)c1	-2	10	-2	1	45*	30	5	7	38	3
COc1ncnc2sc(-c3ccccc3)cc12	-1	0	-10	0	0	-21	nt	nt	nt	nt
O=C(Nc1ncn[nH]1)c1ccc(Cl)c(S(=O)(=O)N2CCCCCC2)c1	2	4	-4	-3	12	29	1	7	nt	nt
CC(=O)Nc1ccc(NC(=O)C(C)OC(=O)COc2ccc(Nc3ccccc3)cc2)cc1 (stereo not drawn)	15	0	13	-10	31*	41*	33*	-1	24	5
CCOc1ccccc1NC(=O)COC(=O)C(CC(C)C)N1C(=O)C2CC=CCC2C1=O (stereo not drawn)	-2	2	22	-18	60*	32	18	-8	43	9
COc1ccc(Oc2cccc3c2S(=O)(=O)N(C2CC2)C[C@@H](COCc2ccccc2)O3)cc1	-1	nt	9	nt	nt	nt	nt	nt	nt	nt
COc1cccc(/C=C2/SC(=O)N(C)C2=O)c1OCc1ccc(C(=O)O)cc1	5	4	-8	-11	102*	-6	nt	nt	32	35*
SMILES	TAAR1 agonist	NTR1 ag	TAAR1 antag	CHO parental Ca	OX1R antag-1	OX1R antag-2	OX1R Fluo8 conf	CHO Ca triplic	OX1R HTRF confirm	CHO-K1 HTRF cnt
CCOc1ccccc1C(=O)Nc1cc(OC)ccc1OC	2	5	16	-2	68*	61*	3	-17	89*	-3
Cc1cc(=O)[nH]c(SCC(=O)Nc2ccc(Br)cc2)c1C#N	15	5	-5	4	93*	42*	18	15	40	13
COc1ccc(Br)cc1/C=C/C(=O)Nc1ccc2ccccc2c1	3	7	22	-5	91*	46*	29	-4	89*	9
CCCCCN(C(=O)Cc1c(C)n(CCCCC)c2ccccc12)c1ccc(Oc2cccnc2)c(C)c1	0	nt	0	nt	nt	nt	nt	nt	nt	nt
O=C(CCC(=O)N1CCSc2ccccc21)Nc1ccc(F)cc1	7	0	20	-13	3	-27	nt	nt	nt	nt
CC(NC(C)c1ccccc1Cl)C(=O)Nc1cccc(S(=O)(=O)N2CCCCC2)c1 (stereo not drawn)	5	-1	-9	-21	88*	89*	80*	-14	89*	-1
CCOC(=O)CC(NC(=O)Cn1nnc(-c2ccccc2F)n1)c1ccc(OC)cc1 (stereo not drawn)	5	-2	4	-5	15	-33	nt	nt	nt	nt
Cc1noc(C)c1COC(=O)c1ccc2c(c1)S(=O)(=O)c1ccccc1C2=O	14	-1	-1	-18	111*	59*	65*	-9	102*	17*
CCCCc1c(-c2ccccc2OC)ncn1Cc1cccc(C)c1	-1	nt	18	nt	nt	nt	nt	nt	nt	nt
Cc1ccc(NC2CCCN(C(=O)c3cccc(-c4ncc[nH]4)c3)C2)cc1C (stereo not drawn)	2	0	-8	-20	93*	32	65*	-15	92*	4
Cc1ccc(NC(=O)c2ccc(Cl)c(NC(=O)c3cccs3)c2)cc1	-1	8	6	-12	24	-21	nt	nt	nt	nt
O=c1c2ccccc2oc2cc(-c3ccc4cc[nH]c4c3)ccc12	6	5	2	-27	80*	75*	22	-8	78*	2

Source: PubChem
